# “Also recorded” adds a separate entry of the source.
# How the values were obtained:
# C. elegans = assay: Bioaccumulation in C. elegans; type: in vitro ADME, Caenorhabditis elegans; conditions: for accumulation in C. elegans (in words): late-stage L4 worms, 10 μM (2 nmol/mg worm), 6 h, LC-MS of homogenates; for worm concentration as share of the dose: at 6 h, dose 2 nmol/mg worm
# In short: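 Synchronised C. elegans grown to late L4 on E. coli OP50 at 25 °C for 40 h, water-washed, and suspended in M9 at ~5−10 worms/μL. Dosed at 10 μM final (~2 nmol/mg worm) from DMSO stock, 6 or 12 h at rt. Washed in 0.1% SDS then water, frozen, lyophilised, weighed, extracted into cold MeOH/MeCN with internal standard. Quantified by LC-ESI-MS against blank-worm calibration; mean ± sd, n = 3.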
# O. volvulus L3 larvae = assay: O. volvulus L3 molting inhibition; type: cell-based, Onchocerca volvulus; conditions: for inhibition at 1 µM: Onchocerca volvulus, read-out: inhibition of O. volvulus L3 molting
# HEK 293T/17 cells [1] = assay: Mitochondrial-uncoupling assay; type: cell-based, human; conditions: 50 μM compound, TMRE staining
# In short: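 HEK 293T/17 cells were trypsinised and suspended at 1−2 × 10^6 cells/mL in DMEM with 10% FBS, then given test compound (50 μM) or DMSO for 30 min at 37 °C. TMRE (~450 nM final) was added for 30 min in the dark at 37 °C. Cells were washed twice in 0.2% BSA/PBS, resuspended, and read by plate fluorescence (em 575 nm). Unstained and DMSO controls were included; mean ± sd, n = 3.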
# PfCHT1 = biological target: T1, PfCHT1 (Plasmodium falciparum, UniProt Q8I4R4); assay: Chitinase activity assay, Plasmodium falciparum chitinase; type: biochemical; conditions: 10 μM final concentration
# T1 sequence (Q8I4R4 29-378): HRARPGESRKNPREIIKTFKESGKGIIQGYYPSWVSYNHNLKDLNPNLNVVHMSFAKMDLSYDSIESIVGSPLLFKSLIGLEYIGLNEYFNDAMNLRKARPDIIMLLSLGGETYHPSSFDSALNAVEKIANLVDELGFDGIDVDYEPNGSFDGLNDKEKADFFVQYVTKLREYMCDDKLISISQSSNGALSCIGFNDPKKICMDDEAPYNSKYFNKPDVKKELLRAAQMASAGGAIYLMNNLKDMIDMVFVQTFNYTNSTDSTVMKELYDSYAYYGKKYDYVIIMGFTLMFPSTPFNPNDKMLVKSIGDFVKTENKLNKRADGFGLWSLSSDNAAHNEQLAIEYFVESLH
# OvCHT1 = biological target: T2, OvCHT1 (Onchocerca volvulus, UniProt Q25615); assay: O. volvulus chitinase; type: biochemical; conditions: for inhibition of OvCHT1 at single concentration: 10 μM final concentration, relative to control (0.5% DMSO in water)
# T2 sequence (Q25615 22-497): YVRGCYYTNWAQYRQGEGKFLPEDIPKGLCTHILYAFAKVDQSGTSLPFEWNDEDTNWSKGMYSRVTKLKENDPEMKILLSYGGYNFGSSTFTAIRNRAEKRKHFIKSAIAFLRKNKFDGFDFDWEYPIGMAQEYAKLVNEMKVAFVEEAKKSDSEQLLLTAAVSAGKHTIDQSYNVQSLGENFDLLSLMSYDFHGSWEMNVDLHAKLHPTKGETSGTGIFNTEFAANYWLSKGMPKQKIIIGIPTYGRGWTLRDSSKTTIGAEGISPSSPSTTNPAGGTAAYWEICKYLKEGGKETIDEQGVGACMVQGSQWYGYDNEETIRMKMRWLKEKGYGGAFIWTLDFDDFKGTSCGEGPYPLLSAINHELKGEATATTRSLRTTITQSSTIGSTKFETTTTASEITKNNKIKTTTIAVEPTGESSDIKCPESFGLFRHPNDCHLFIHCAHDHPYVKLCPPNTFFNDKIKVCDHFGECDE
# EhCHT1 = assay: Chitinase activity assay, Entamoeba histolytica chitinase; type: biochemical; conditions: 10 μM final concentration
# BmCHT1 = biological target: T3, BmCHT1 (Brugia malayi, UniProt P29030); assay: Chitinase activity assay, Brugia malayi chitinase; type: biochemical; conditions: 10 μM final concentration
# T3 sequence (P29030 23-504): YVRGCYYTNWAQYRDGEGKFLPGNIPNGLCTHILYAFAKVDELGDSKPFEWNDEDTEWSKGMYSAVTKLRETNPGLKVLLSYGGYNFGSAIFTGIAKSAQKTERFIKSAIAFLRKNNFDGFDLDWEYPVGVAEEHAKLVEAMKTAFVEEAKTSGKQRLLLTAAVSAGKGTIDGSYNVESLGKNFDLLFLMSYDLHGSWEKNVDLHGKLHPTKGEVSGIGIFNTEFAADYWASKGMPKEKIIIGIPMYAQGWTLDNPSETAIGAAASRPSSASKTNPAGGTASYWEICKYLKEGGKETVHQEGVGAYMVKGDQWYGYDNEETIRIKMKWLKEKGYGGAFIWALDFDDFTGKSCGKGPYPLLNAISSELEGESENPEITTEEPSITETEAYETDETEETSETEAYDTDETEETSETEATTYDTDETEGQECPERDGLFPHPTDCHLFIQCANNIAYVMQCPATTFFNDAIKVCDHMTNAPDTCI
# HEK 293T/17 cells [2] = assay: Cell viability assay; type: cell-based, human; conditions: 1 and 10 μM, 24 h, MTS assay
# In short: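 HEK 293T/17 cells (2 × 10^4) plated and held 24 h at 37 °C, then exposed to test compound at 1 and 10 μM final. Viability was read by MTS at 0.5 and 24 h after treatment.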
# [3] = 10 μM, 24 h preincubation, molting assessed day 6
SMILES,accumulation in C. elegans (in words) (C. elegans),effect on O. volvulus L3 molting (O. volvulus L3 larvae; [3]),mitochondrial-uncoupling (protonophoric) activity (HEK 293T/17 cells [1]),inhibition of PfCHT1 at single concentration (PfCHT1),inhibition of OvCHT1 at single concentration (OvCHT1),inhibition of EhCHT1 at single concentration (EhCHT1),inhibition of BmCHT1 at single concentration (BmCHT1),further results
"N#CC(C#N)=NNc1cccc(Cl)c1 [CCCP, carbonyl cyanide m-chlorophenyl hydrazone, reference compound]",accumulated in C. elegans,fully inhibited the molting,a protonophore only,–,–,–,–,effect on O. volvulus L3 molting (O. volvulus L3 larvae; 1 μM): did not show any impact on molting
"O=C(Nc1ccc(Oc2ccccc2)cc1)c1cc(I)cc(I)c1O [Compound 3a, 2-Hydroxy-3,5-diiodo-N-(4-phenoxyphenyl)benzamide]",–,–,mitochondrial-uncoupling activity,–,–,–,–,–
"COc1c(I)cc(I)cc1C(=O)Nc1ccc(Oc2ccccc2)cc1 [Compound 3b, 3,5-Diiodo-2-methoxy-N-(4-phenoxyphenyl)benzamide]",–,–,loss of uncoupling activity,–,–,–,–,–
"CN(C(=O)c1cc(I)cc(I)c1O)c1ccc(Oc2ccccc2)cc1 [Compound 3c, 2-Hydroxy-3,5-diiodo-N-methyl-N-(4-phenoxyphenyl)benzamide]",–,–,eradicated protonophoric activity,–,–,–,–,–
"COc1c(I)cc(I)cc1C(=O)N(C)c1ccc(Oc2ccccc2)cc1 [Compound 3d, 3,5-Diiodo-2-methoxy-N-methyl-N-(4-phenoxyphenyl)benzamide]",–,–,loss of uncoupling activity,–,–,–,–,–
"O=C(Nc1ccc(Oc2ccccc2)cc1)c1cc(I)cc(I)c1 [Compound 3e, 3,5-Diiodo-N-(4-phenoxyphenyl)benzamide]",–,–,loss of uncoupling activity,–,–,–,–,–
"O=C(Nc1ccc(Oc2ccc(Cl)cc2)cc1)c1cc(I)cc(I)c1O [Compound 3h, N-(4-(4-Chlorophenoxy)phenyl)-2-hydroxy-3,5-diiodobenzamide]",accumulated in C. elegans,completely abolished molting,mitochondrial-uncoupling activity,sparing,complete inhibition,sparing,sparing,inhibition at 1 µM (O. volvulus L3 larvae): ≤ 84%; effect on cell viability of HEK 293T/17 cells (HEK 293T/17 cells [2]): no considerable effect on cell viability
"COc1c(I)cc(I)cc1C(=O)Nc1ccc(Oc2ccc(Cl)cc2)cc1 [Compound 3i, N-(4-(4-Chlorophenoxy)phenyl)-3,5-diiodo-2-methoxybenzamide]",accumulated in C. elegans,only marginal inhibition,loss of uncoupling activity; also recorded: devoid of protonophoric activity,sparing,complete inhibition,sparing,sparing,effect on O. volvulus L3 molting (O. volvulus L3 larvae; 100 μM): completely hindered L3 molting
"O=C(Nc1ccc(Oc2ccc(Cl)cc2)cc1)c1cc(I)cc(I)c1 [Compound 3j, N-(4-(4-Chlorophenoxy)phenyl)-3,5-diiodobenzamide]",accumulated in C. elegans,–,loss of uncoupling activity; also recorded: devoid of protonophoric activity,sparing,complete inhibition,sparing,sparing,–
"O=C(Nc1ccc(Oc2ccc(Cl)cc2)c(Cl)c1)c1cc(I)cc(I)c1O [Compound 3m, rafoxanide, reference compound]",accumulated in C. elegans,completely abolished molting,good mitochondrial-uncoupling activity,sparing,complete inhibition,sparing,sparing,"worm level as share of the initial dose (C. elegans; at 6 and 12 h, initial dose 2 nmol/mg worm): > 75%; inhibition of O. volvulus L3 molting (O. volvulus L3 larvae; 1 μM, 24 h preincubation, molting assessed day 6): up to 84%; effect on cell viability of HEK 293T/17 cells (HEK 293T/17 cells [2]): no considerable effect on cell viability"
"O=C(Nc1ccc2ccccc2c1)c1cc(I)cc(I)c1O [Compound 4a, 2-Hydroxy-3,5-diiodo-N-(naphthalen-2-yl)benzamide]",accumulated in C. elegans,completely abolished molting,mitochondrial-uncoupling activity,–,–,–,–,worm concentration as share of the dose (C. elegans): less than 50%; inhibition at 1 µM (O. volvulus L3 larvae): ≤ 84%; effect on cell viability of HEK 293T/17 cells (HEK 293T/17 cells [2]): no considerable effect on cell viability
"COc1c(I)cc(I)cc1C(=O)Nc1ccc2ccccc2c1 [Compound 4b, 3,5-Diiodo-2-methoxy-N-(naphthalen-2-yl)benzamide]",accumulated in C. elegans,inhibited molting,loss of uncoupling activity; also recorded: devoid of protonophoric activity,–,–,–,–,worm concentration as share of the dose (C. elegans): less than 50%; effect on O. volvulus L3 molting (O. volvulus L3 larvae; 1 μM): did not show any impact on molting
"O=C(Nc1ccc2ccccc2c1)c1cc(I)cc(I)c1 [Compound 4c, 3,5-Diiodo-N-(naphthalen-2-yl)benzamide]",–,–,loss of uncoupling activity,–,–,–,–,–
"O=C(Nc1ccc(-c2ccccc2)cc1)c1cc(I)cc(I)c1O [Compound 5a, N-([1,1′-Biphenyl]-4-yl)-2-hydroxy-3,5-diiodobenzamide]",accumulated in C. elegans,–,–,sparing,complete inhibition,sparing,sparing,–
"O=C(Nc1ccc(-c2ccc(Cl)cc2)cc1)c1cc(I)cc(I)c1O [Compound 5c, N-(4′-Chloro-[1,1′-biphenyl]-4-yl)-2-hydroxy-3,5-diiodobenzamide]",accumulated in C. elegans,–,–,sparing,complete inhibition,sparing,sparing,–
"COc1c(I)cc(I)cc1C(=O)O [Compound 6b, 3,5-Diiodo-2-methoxybenzoic Acid]",–,no inhibition on molting,neither an OvCHT1 inhibitor nor a protonophore,–,–,–,–,OvCHT1 inhibitor or not (in words) (OvCHT1): neither an OvCHT1 inhibitor nor a protonophore

# From publication PMC4216208 (Journal of Medicinal Chemistry, 2014)
